Calls of active or inactive are those of the source. No cut-off for these calls is given here.
Assays:
Homo sapiens = species on record: Homo sapiens; test: Antiplatelet activity in human platelet-rich plasma assessed as inhibition of ADP-induced platelet aggregation by aggregometry; format: functional
In short: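 Human PRP from healthy donors free of aspirin/NSAIDs for at least two weeks, drawn into ACD; PRP spun at 300 g for 10 min, PPP at 2000 g. Compound in 0.5% DMSO preincubated 2 min at 37 °C with stirring (900 rpm). Aggregation induced by 10 μM ADP (final) and followed optically for 5 min.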

Rattus norvegicus [1] = test: Antithrombotic activity in anesthetized Wistar rat model of tail-bleeding assessed as increase in bleeding time po administered as single dose measured at 1.5 hrs post dose; format: functional
In short: (§1)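 Male rats (250–300 g, n = 10 per dose) acclimatized at least 7 days, then dosed by oral gavage. At 1.5 h, anesthetized with 2% pentobarbital i.p. at 50 mg/kg. Tail transected 4 mm from the tip and immersed in saline at 37 °C; bleeding ended when no blood appeared for 30 s. Bleeding time and blood loss weight recorded as mean ± SEM.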

Rattus norvegicus [2] = test: Antithrombotic activity in anesthetized Wistar rat model of FeCL3-induced carotid artery thrombosis assessed as reduction in thrombus weight po administered as single dose measured at 1.5 hrs post dose; format: functional
In short: (§2)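 Compounds in 0.5% CMC-Na given to Wistar rats as a single oral gavage dose (10 mL/kg). Rats anesthetized with 2% pentobarbital i.p. at 50 mg/kg and kept on a heating pad. At 1.5 h post-dose, filter paper soaked in 20% FeCl3 applied to the isolated left carotid artery for 10 min; thrombus weight recorded. Mean ± SEM, n = 10.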

Rattus norvegicus [3] = test: Antithrombotic activity in anesthetized Wistar rat model of tail-bleeding assessed as increase in bleeding weight at […], po administered as single dose measured at 1.5 hrs post dose; format: functional
Rattus norvegicus [4] = test: Antithrombotic activity in anesthetized Wistar rat model of tail-bleeding assessed as increase in bleeding weight at 5 mg/kg, po administered as single dose measured at 1.5 hrs post dose; format: functional; in short: as §1
Rattus norvegicus [5] = test: Antithrombotic activity in anesthetized Wistar rat model of tail-bleeding assessed as increase in bleeding weight at 10 mg/kg, po administered as single dose measured at 1.5 hrs post dose; format: functional; in short: as §1
Rattus norvegicus [6] = test: Antithrombotic activity in anesthetized Wistar rat model of tail-bleeding assessed as increase in bleeding weight at 20 mg/kg, po administered as single dose measured at 1.5 hrs post dose; format: functional; in short: as §1
Rattus norvegicus [7] = test: Antithrombotic activity in anesthetized Wistar rat model of FeCL3-induced carotid artery thrombosis assessed as reduction in thrombus weight at 10 mg/kg, po administered as single dose measured at 1.5 hrs post dose; format: functional, organism-based; in short: as §2
[8] = Metabolic stability in rat liver microsomes assessed as half life at […] measured up to 60 mins in presence of NADPH regeneration system by LC-MS/MS analysis; format: ADME, Microsome
[9] = Metabolic stability in dog liver microsomes assessed as half life at […] measured up to 60 mins in presence of NADPH regeneration system by LC-MS/MS analysis; format: ADME, Canis lupus familiaris, Microsome
[10] = Metabolic stability in human liver microsomes assessed as half life at […] measured up to 60 mins in presence of NADPH regeneration system by LC-MS/MS analysis; format: ADME, Microsome
[11] = Cmax in Sprague-Dawley rat at 5 mg/kg,po measured up to 24 hrs by LC-MS/MS analysis; format: ADME, organism-based; design: time < 24 hrs, dose 5 mg/kg, route po; conditions: in vivo
[12] = Half life in Sprague-Dawley rat at 5 mg/kg,po measured up to 24 hrs by LC-MS/MS analysis; format: ADME, organism-based; conditions: in vivo
[13] = Tmax in Sprague-Dawley rat at 5 mg/kg,po measured up to 24 hrs by LC-MS/MS analysis; format: ADME, organism-based; conditions: in vivo
[14] = AUC (0 to infinity) in Sprague-Dawley rat at 5 mg/kg,po measured up to 24 hrs by LC-MS/MS analysis; format: ADME, organism-based; design: time < 24 hrs, dose 5 mg/kg, route po; conditions: in vivo
[15] = MRT in Sprague-Dawley rat at 5 mg/kg,po measured up to 24 hrs by LC-MS/MS analysis; format: ADME, organism-based; conditions: in vivo
Cytochrome P450 1A2 = biological target: T1, Cytochrome P450 1A2 (Homo sapiens, UniProt P05177); test: Inhibition of CYP1A2 in human liver microsomes using phenacetin as substrate preincubated for 10 mins followed by NADPH addition and measured after 15 mins by LC-MS/MS analysis
T1 sequence (P05177 whole entry): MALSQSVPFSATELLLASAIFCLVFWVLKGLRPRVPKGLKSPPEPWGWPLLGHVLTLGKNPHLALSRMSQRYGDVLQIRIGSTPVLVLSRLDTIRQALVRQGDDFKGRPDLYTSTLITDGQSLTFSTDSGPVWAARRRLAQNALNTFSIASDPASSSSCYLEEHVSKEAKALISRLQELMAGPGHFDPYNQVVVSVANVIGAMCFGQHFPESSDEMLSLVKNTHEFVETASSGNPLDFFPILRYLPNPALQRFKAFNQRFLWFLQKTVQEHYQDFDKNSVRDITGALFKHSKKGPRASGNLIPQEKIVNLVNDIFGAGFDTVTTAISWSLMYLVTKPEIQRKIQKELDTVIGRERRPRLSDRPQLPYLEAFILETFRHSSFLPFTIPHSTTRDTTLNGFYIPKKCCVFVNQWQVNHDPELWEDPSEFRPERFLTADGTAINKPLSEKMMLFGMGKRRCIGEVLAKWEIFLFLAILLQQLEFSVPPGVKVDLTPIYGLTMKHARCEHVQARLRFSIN

Cytochrome P450 2C9 = Cytochrome P450 2C9 (Homo sapiens, UniProt P11712); test: Inhibition of CYP2C9 in human liver microsomes using tolbutamide as substrate preincubated for 10 mins followed by NADPH addition and measured after 15 mins by LC-MS/MS analysis
Chain of Cytochrome P450 2C9 (P11712 whole entry): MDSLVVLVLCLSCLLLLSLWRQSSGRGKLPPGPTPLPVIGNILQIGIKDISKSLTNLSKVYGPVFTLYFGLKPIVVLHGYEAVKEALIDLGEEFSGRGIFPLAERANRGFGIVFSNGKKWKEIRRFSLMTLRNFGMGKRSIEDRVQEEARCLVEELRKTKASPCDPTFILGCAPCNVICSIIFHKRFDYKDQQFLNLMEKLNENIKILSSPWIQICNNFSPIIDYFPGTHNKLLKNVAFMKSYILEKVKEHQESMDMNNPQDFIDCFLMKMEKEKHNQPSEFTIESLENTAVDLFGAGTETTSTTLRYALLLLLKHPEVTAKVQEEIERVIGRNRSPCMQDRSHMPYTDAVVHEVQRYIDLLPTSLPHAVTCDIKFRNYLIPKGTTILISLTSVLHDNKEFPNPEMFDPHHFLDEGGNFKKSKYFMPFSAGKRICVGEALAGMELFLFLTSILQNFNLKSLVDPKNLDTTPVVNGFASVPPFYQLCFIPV

Cytochrome P450 2C19 = Cytochrome P450 2C19 (Homo sapiens, UniProt P33261); test: Inhibition of CYP2C19 in human liver microsomes using S-mephenytoin as substrate preincubated for 10 mins followed by NADPH addition and measured after 15 mins by LC-MS/MS analysis
Chain of Cytochrome P450 2C19 (P33261 whole entry): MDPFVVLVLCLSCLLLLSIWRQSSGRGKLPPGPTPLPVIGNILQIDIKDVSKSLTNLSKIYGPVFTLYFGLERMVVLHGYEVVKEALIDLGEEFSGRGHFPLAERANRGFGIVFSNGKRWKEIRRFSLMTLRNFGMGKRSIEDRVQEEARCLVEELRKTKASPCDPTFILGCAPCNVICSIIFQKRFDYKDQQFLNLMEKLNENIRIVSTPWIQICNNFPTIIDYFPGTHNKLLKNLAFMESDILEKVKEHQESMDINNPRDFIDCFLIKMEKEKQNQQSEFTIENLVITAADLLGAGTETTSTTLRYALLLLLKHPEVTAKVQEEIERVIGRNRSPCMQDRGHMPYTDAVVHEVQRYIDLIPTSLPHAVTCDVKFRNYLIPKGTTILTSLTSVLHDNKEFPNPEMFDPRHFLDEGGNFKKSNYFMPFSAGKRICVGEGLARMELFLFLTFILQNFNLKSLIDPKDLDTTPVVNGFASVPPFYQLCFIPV

Cytochrome P450 2D6 = Cytochrome P450 2D6 (Homo sapiens, UniProt P10635); test: Inhibition of CYP2D6 in human liver microsomes using dextromethorphan as substrate preincubated for 10 mins followed by NADPH addition and measured after 15 mins by LC-MS/MS analysis
Chain of Cytochrome P450 2D6 (P10635 whole entry): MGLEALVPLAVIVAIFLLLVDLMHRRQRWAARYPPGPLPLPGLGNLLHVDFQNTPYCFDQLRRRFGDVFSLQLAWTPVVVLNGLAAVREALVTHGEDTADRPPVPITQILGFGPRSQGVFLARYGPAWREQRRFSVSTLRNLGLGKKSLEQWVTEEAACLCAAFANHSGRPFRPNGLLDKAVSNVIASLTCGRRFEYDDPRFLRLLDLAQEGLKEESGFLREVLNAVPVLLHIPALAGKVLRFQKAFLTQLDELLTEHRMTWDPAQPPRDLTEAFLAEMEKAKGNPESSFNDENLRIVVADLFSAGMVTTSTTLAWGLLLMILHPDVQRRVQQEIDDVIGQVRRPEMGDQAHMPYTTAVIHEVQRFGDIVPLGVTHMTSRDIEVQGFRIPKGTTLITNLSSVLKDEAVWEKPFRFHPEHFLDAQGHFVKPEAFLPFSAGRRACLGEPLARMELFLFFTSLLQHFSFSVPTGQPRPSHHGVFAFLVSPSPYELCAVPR

Cytochrome P450 3A4 [16] = biological target: T2, Cytochrome P450 3A4 (Homo sapiens, UniProt P08684); test: Inhibition of CYP3A4 in human liver microsomes using Midazolam as substrate preincubated for 10 mins followed by NADPH addition and measured after 15 mins by LC-MS/MS analysis
T2 sequence (P08684 whole entry): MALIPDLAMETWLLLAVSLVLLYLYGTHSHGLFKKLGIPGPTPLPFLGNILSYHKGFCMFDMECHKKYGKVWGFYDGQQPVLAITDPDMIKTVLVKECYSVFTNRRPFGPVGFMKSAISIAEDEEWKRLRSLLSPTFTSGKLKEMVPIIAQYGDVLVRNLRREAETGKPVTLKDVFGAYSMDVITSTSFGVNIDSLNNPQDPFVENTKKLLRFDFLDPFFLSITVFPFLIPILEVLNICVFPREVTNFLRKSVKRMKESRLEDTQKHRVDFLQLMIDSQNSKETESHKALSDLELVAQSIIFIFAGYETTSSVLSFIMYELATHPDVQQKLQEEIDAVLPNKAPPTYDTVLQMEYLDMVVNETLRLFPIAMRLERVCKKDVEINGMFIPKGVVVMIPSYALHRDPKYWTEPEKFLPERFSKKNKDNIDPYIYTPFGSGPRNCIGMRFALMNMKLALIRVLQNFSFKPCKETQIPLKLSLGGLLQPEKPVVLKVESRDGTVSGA

Cytochrome P450 3A4 [17] = biological target: T2, Cytochrome P450 3A4; test: Inhibition of CYP3A4 in human liver microsomes using testosterone as substrate preincubated for 10 mins followed by NADPH addition and measured after 15 mins by LC-MS/MS analysis
[18] = Metabolic stability in rat liver microsomes assessed as intrinsic clearance at 0.1 µM measured up to 60 mins in presence of NADPH regeneration system by LC-MS/MS analysis; conditions: 1 h
[19] = Metabolic stability in dog liver microsomes assessed as intrinsic clearance at 0.1 µM measured up to 60 mins in presence of NADPH regeneration system by LC-MS/MS analysis; conditions: 1 h
[20] = Metabolic stability in human liver microsomes assessed as intrinsic clearance at 0.1 µM measured up to 60 mins in presence of NADPH regeneration system by LC-MS/MS analysis; conditions: 1 h

## N#Cc1cc2c(nc1N1CCC(C(=O)NS(=O)(=O)Cc3ccccc3)CC1)CCCC2=O
Homo sapiens
  IC50: 117 µM

## CN1Cc2nc(N3CCC(C(=O)NS(=O)(=O)Cc4ccccc4)CC3)c(C#N)cc2C1=O
Homo sapiens
  IC50: > 300 µM

## COC(=O)[C@H](c1ccccc1Cl)N1CCc2sccc2C1 [CLOPIDOGREL]
Rattus norvegicus [1]
  ED100: 2.36 mg/kg
Rattus norvegicus [2]
  ED50: 7 mg/kg
Rattus norvegicus [3]
  Activity: 0.44 g
Rattus norvegicus [4]
  Activity: 0.7 g
Rattus norvegicus [5]
  Activity: 1.2 g
Rattus norvegicus [6]
  Activity: 1.99 g

## Cc1ccc(CS(=O)(=O)NC(=O)C2CCN(c3nc4c(cc3C#N)C(=O)OC4)CC2)cc1
Homo sapiens
  IC50: 4.28 µM

## CC1(C(=O)NS(=O)(=O)c2ccc(Cl)s2)CCN(c2nc3c(cc2C#N)C(=O)OC3)CC1
Rattus norvegicus [7]
  Activity: Active
Homo sapiens
  IC50: 1.64 µM
[8]
  half-life: 1.27 h
[9]
  half-life: 3.34 h
[10]
  half-life: 3.4 h
[11]
  Cmax: 479 ng/mL
[12]
  half-life: 1.26 h
[13]
  Tmax: 0.25 h
[14]
  AUC(0-inf): 1060 ng·h/mL
[15]
  MRT: 1.98 h
Cytochrome P450 1A2
  IC50: > 50 µM
Cytochrome P450 2C9
  IC50: > 50 µM
Cytochrome P450 2C19
  IC50: 7.75 µM
Cytochrome P450 2D6
  IC50: > 50 µM
Cytochrome P450 3A4 [16]
  IC50: > 50 µM
Cytochrome P450 3A4 [17]
  IC50: > 50 µM
[18]
  intrinsic clearance: 27.6 mL/min/g
[19]
  intrinsic clearance: 10.5 mL/min/g
[20]
  intrinsic clearance: 10.3 mL/min/g

## Cc1ccc(CS(=O)(=O)NC(=O)C2(F)CCN(c3nc4c(cc3C#N)C(=O)OC4)CC2)cc1
Homo sapiens
  IC50: 32.8 µM

## N#Cc1cc2c(nc1N1CCC(F)(C(=O)NS(=O)(=O)Cc3ccccc3)CC1)COC2=O
Homo sapiens
  IC50: 1.21 µM
[11]
  Cmax: 149 ng/mL
[12]
  half-life: 2.52 h
[13]
  Tmax: 0.25 h
[14]
  AUC(0-inf): 291 ng·h/mL
[15]
  MRT: 3.83 h

## N#Cc1cc2c(nc1N1CCC(C(=O)NS(=O)(=O)Cc3ccccc3F)CC1)COC2=O
Homo sapiens
  IC50: 23.7 µM

## N#Cc1cc2c(nc1N1CCC(C(=O)NS(=O)(=O)Cc3ccccc3)CC1)CCOC2=O
Homo sapiens
  IC50: > 300 µM

## CC1OC(=O)c2cc(C#N)c(N3CCC(C(=O)NS(=O)(=O)Cc4ccccc4)CC3)nc21 (stereo not drawn)
Homo sapiens
  IC50: > 300 µM

## CC1(C(=O)NS(=O)(=O)Cc2ccccc2)CCN(c2nc3c(cc2C#N)C(=O)OC3)CC1
Homo sapiens
  IC50: 6.68 µM

## N#Cc1cc2c(nc1N1CC(C(=O)NS(=O)(=O)Cc3ccccc3)C1)COC2=O
Homo sapiens
  IC50: > 300 µM

## N#Cc1cc2c(nc1N1CCC(C(=O)NS(=O)(=O)Cc3ccccc3)C1)COC2=O (stereo not drawn)
Homo sapiens
  IC50: > 300 µM

## CC1OC(=O)c2cc(C#N)c(N3CCC(C(=O)NS(=O)(=O)c4ccc(Cl)s4)CC3)nc21 (stereo not drawn)
Homo sapiens
  IC50: > 300 µM

## CC1(C(=O)NS(=O)(=O)Cc2ccc(F)cc2F)CCN(c2nc3c(cc2C#N)C(=O)OC3)CC1
Homo sapiens
  IC50: 8.76 µM

## CC(c1ccccc1)S(=O)(=O)NC(=O)C1CCN(c2nc3c(cc2C#N)C(=O)OC3)CC1 (stereo not drawn)
Homo sapiens
  IC50: 4.16 µM

## N#Cc1cc2c(nc1N1CCC(C(=O)NS(=O)(=O)c3ccc(Cl)s3)CC1)COC2=O
Homo sapiens
  IC50: 4.47 µM
[8]
  half-life: 2.53 h
[9]
  half-life: 2.85 h
[10]
  half-life: 1.32 h
[11]
  Cmax: 225 ng/mL
[12]
  half-life: 2.4 h
[13]
  Tmax: 0.25 h
[14]
  AUC(0-inf): 417 ng·h/mL
[15]
  MRT: 2.31 h
Cytochrome P450 1A2
  IC50: > 50 µM
Cytochrome P450 2C9
  IC50: > 50 µM
Cytochrome P450 2C19
  IC50: 28.5 µM
Cytochrome P450 2D6
  IC50: > 50 µM
Cytochrome P450 3A4 [16]
  IC50: > 50 µM
Cytochrome P450 3A4 [17]
  IC50: > 50 µM
[18]
  intrinsic clearance: 13.8 mL/min/g
[19]
  intrinsic clearance: 12.3 mL/min/g
[20]
  intrinsic clearance: 26.6 mL/min/g

## CC1OC(=O)c2cc(C#N)c(N3CC(C(=O)NS(=O)(=O)Cc4ccccc4)C3)nc21 (stereo not drawn)
Homo sapiens
  IC50: > 300 µM

Source: ChEMBL document CHEMBL5233208, “Optimization of P2Y12 Antagonist Ethyl 6-(4-((Benzylsulfonyl)carbamoyl)piperidin-1-yl)-5-cyano-2-methylnicotinate (AZD1283) Led to the Discovery of an Oral Antiplatelet Agent with Improved Druglike Properties” (J Med Chem, 2019)
